Experiment [1] has as its system A431 cells. Description: MTT cytotoxicity / cell viability assay, A431. Format: cell-based, human. The following applies: for IC50: Homo sapiens, A-431, 48 h; for selectivity index: IC50 HaCaT / IC50 A431. Summed up: (§1)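 Cells in 5–10% FBS/DMEM were seeded at 5×10³ per well, refed at 24 h and grown to 70% confluence. They were treated for 48 h at 37°C, 5% CO2 with two-fold serial dilutions of test compound in DMSO (≤0.1%), […], in 8–10 repeats. After MTT, absorbance was read at 562 nm. Viability was expressed relative to DMSO controls and IC50 derived by nonlinear regression. Data are mean ± SD of ≥5 independent experiments in octuplicates.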

The next experiment relates to SK-Mel-28 cells. Description: MTT cytotoxicity / cell viability assay, SK-Mel-28. The experiment is classed as cell-based, human. The following applies: for IC50: Homo sapiens, SK-MEL-28, 48 h; for selectivity index: IC50 melanocytes / IC50 SK-Mel-28. In a few lines:
as §1

For experiment [2], the system named is A375 cells. Description: MTT cytotoxicity / cell viability assay, A375. The experiment is classed as cell-based, human. To be noted: for IC50: Homo sapiens, A-375, 48 h; for selectivity index: IC50 melanocytes / IC50 A375. Summed up: as §1
In another experiment the test system is HaCaT. In words: MTT cytotoxicity / cell viability assay, HaCaT keratinocytes. The experiment is classed as cell-based. The following applies: Homo sapiens, 48 h. Summed up: as §1
A further experiment deals with UWBCC1 cells. Description: MTT cytotoxicity / cell viability assay, UWBCC1. Format: cell-based, human. To be noted: for IC50: Homo sapiens, 48 h; for selectivity index: IC50 HaCaT / IC50 UWBCC1. In a few lines: as §1
Another experiment has as its system Melanocyte. In words: MTT cytotoxicity / cell viability assay, normal melanocytes. The experiment is classed as cell-based. To be noted: Homo sapiens, 48 h. In a few lines: as §1
The next experiment has as its target CDK2/Cyclin A (Homo sapiens, UniProt P24941). In words: In vitro kinase activity assay. Format: biochemical. To be noted: 10-dose, three-fold serial dilution from 100 μM. Summed up: (§2)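 Kinase profiling was run at Reaction Biology. IC50 values came from 10-dose mode, three-fold serial dilutions starting at 100 μM. Reference inhibitors were co-assayed at 1 and 10 μM.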

The target of the next experiment is c-Kit (Homo sapiens, UniProt P10721). In words: In vitro kinase activity assay. Format: biochemical. Summed up: as §2
c-Kit, sequence (P10721 26-976): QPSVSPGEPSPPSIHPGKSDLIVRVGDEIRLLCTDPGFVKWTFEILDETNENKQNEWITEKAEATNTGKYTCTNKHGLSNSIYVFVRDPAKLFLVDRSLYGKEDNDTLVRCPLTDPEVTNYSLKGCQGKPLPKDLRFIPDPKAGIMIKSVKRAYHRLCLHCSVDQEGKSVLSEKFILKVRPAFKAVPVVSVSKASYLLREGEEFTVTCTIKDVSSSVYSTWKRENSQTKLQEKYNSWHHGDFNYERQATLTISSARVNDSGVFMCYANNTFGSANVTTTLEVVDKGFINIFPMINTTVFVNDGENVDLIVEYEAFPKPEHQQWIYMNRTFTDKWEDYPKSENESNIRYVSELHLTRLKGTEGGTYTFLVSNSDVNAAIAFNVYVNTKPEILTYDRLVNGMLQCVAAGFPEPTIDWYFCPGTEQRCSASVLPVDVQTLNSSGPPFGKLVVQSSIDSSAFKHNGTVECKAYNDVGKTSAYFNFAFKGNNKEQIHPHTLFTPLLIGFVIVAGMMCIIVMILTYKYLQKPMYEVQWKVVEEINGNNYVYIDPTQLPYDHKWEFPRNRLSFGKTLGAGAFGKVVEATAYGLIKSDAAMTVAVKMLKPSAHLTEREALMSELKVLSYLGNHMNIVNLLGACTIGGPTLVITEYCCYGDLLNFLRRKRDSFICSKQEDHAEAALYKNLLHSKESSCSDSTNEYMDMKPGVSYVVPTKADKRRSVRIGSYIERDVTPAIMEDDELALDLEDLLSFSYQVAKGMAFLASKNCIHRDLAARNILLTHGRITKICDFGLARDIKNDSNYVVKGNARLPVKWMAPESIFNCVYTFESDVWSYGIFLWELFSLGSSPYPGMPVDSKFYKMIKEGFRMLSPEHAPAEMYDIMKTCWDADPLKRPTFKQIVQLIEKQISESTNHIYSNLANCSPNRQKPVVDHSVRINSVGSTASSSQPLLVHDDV
A further experiment addresses mTOR/FRAP1 (Homo sapiens, UniProt P42345). In words: In vitro kinase activity assay. The experiment is classed as biochemical. Summed up:
as §2

The test system of experiment [3] is A431 cells. Description: DAPI staining of apoptotic nuclei, A431. The experiment is classed as cell-based, human. Summed up: (§3)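 Equal numbers of cells were seeded in T-25 flasks and exposed to test compound at different concentrations for 36 h. Cells were PBS-washed, stained with DAPI in PBS and imaged by fluorescence microscopy at 10x and 1.6×10x. Apoptotic nuclei were scored by morphology and expressed as percentage of cells.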

For experiment [4], the system named is A375 cells. In words: DAPI staining of apoptotic nuclei, A375. Format: cell-based, human. Summed up: as §3
Setting [5] is: A431, treated 36 hours at ½IC50.
[6] abbreviates: A375, treated 36 hours at ½IC50.

`COc1cccc2c1C(=O)c1c(O)c3c(c(O)c1C2=O)C[C@@](O)(C(=O)CO)C[C@@H]3O[C@H]1C[C@H](N)[C@H](O)[C@H](C)O1` [Doxorubicin, reference compound]: the concentration for half-maximal inhibition (IC50) with A431 cells [1] was determined as 0.37 ± 0.02 µM; with SK-Mel-28 cells it was 0.23 ± 0.06 µM; in the experiment on A375 cells [2] it was 0.1 ± 0.01 µM; in the experiment on HaCaT it was 0.07 ± 0.01 µM. Also, the selectivity index in the experiment on A431 cells [1] stood at 0.2.

On to `O=c1c(O)c(-c2ccccc2)oc2ccccc12` [F1, 3-Hydroxy-2-phenyl-4H-chromen-4-one], for which the IC50 with UWBCC1 cells was found to be 12 ± 0.8 µM; with Melanocyte it was 27 ± 0.9 µM; in the experiment with A431 cells [1], 15 ± 0.04 µM; with SK-Mel-28 cells, 21 ± 1 µM; with A375 cells [2], 14 ± 0.8 µM; in the experiment on HaCaT, 38 ± 0.02 µM. In addition, the selectivity index in the experiment on UWBCC1 cells turned out to be 3.2; with A431 cells [1] it was 2.5; in the experiment with SK-Mel-28 cells it was 1.2; with A375 cells [2], 1.9.

As for `COc1cccc(-c2oc3ccccc3c(=O)c2O)c1` [F2, 3-Hydroxy-2-(3-methoxyphenyl)-4H-chromen-4-one], the IC50 is 21 ± 16 µM in the experiment with A431 cells [1] and 28 ± 2.3 µM with A375 cells [2].

With `O=c1c(O)c(-c2ccc(SC(F)(F)F)cc2)oc2ccccc12` [F3, 3-Hydroxy-2-(4-((trifluoromethyl)thio)phenyl)-4H-chromen-4-one], the half-inhibitory concentration (IC50) in the experiment with Melanocyte is 31 ± 0.74 µM; with A431 cells [1], 9.7 ± 2.3 µM; in the experiment with SK-Mel-28 cells, 5.2 ± 1.7 µM; in the experiment with A375 cells [2], 14 ± 0.2 µM; in the experiment with HaCaT, 27 ± 0.7 µM. Moreover, the selectivity index in the experiment on A431 cells [1] is given as 2.8; in the experiment with SK-Mel-28 cells, 6.0; in the experiment with A375 cells [2] it was 2.2.

As for `O=c1c(O)c(-c2ccc(Br)cc2Cl)oc2ccccc12` [F4, 2-(4-Bromo-2-chlorophenyl)-3-hydroxy-4H-chromen-4-one], the 50% inhibitory concentration (IC50) in the experiment with A431 cells [1] is 61 ± 30 µM; in the experiment on A375 cells [2], over 100 µM.

On to `O=c1c(O)c(-c2ccc(C(F)(F)F)cc2C(F)(F)F)oc2ccccc12` [F5, 2-(2,4-Bis(trifluoromethyl)phenyl)-3-hydroxy-4H-chromen-4-one], for which the IC50 in the experiment with A431 cells [1] was over 100 µM; with A375 cells [2], 95 ± 12 µM.

For `O=c1c(O)c(-c2cc(C(F)(F)F)cc(C(F)(F)F)c2)oc2ccccc12` [F6, 2-(3,5-Bis(trifluoromethyl)phenyl)-3-hydroxy-4H-chromen-4-one], the IC50 is 6.6 ± 0.79 µM with UWBCC1 cells; 26 ± 1.3 µM with Melanocyte; over 100 µM at CDK2/Cyclin A; over 100 µM at c-Kit; 8.6 ± 0.5 µM in the experiment with A431 cells [1]; 27 ± 4.1 µM in the experiment on SK-Mel-28 cells. Further, the IC50 with A375 cells [2] was determined as 7 ± 0.32 µM; in the experiment on HaCaT, 31 ± 1.9 µM. Moreover, the selectivity index in the experiment with UWBCC1 cells was 4.7; in the experiment on A431 cells [1] it was 3.6; in the experiment with A375 cells [2], 3.7.

For the compound `O=c1c(O)c(-c2ccc(OCc3ccccc3)cc2)oc2ccccc12` [F7, 2-(4-(Benzyloxy)phenyl)-3-hydroxy-4H-chromen-4-one], the IC50 with A431 cells [1] was over 100 µM; in the experiment with A375 cells [2], 88 ± 35 µM.

Regarding `COc1ccc(-c2oc3cc(C)ccc3c(=O)c2O)c(Br)c1OC` [F10, 2-(2-Bromo-3,4-dimethoxyphenyl)-3-hydroxy-7-methyl-4H-chromen-4-one], the IC50 in the experiment on UWBCC1 cells was 11 ± 5 µM; with A431 cells [1] it was 36 ± 0.1 µM; in the experiment with A375 cells [2], 31 ± 13 µM.

With `Cc1ccc2c(=O)c(O)c(-c3ccc(C(C)(C)C)cc3)oc2c1` [F11, 2-(4-(Tert-butyl)phenyl)-3-hydroxy-7-methyl-4H-chromen-4-one], the 50% inhibitory concentration (IC50) in the experiment on UWBCC1 cells turned out to be 9.7 ± 0.6 µM; in the experiment with Melanocyte it was 26 ± 1.1 µM; on CDK2/Cyclin A it was 32.5 µM; in the experiment on A431 cells [1], 4.7 ± 0.9 µM; with SK-Mel-28 cells, 18 ± 2 µM; in the experiment with A375 cells [2], 11 ± 2 µM. The IC50 in the experiment on HaCaT was determined as 25 ± 0.78 µM. The selectivity index in the experiment on UWBCC1 cells is listed as 2.3; with A431 cells [1], 4.7; in the experiment with SK-Mel-28 cells, 1.4; in the experiment on A375 cells [2], 2.4. Further, the “inhibition of mTOR kinase activity (in words)” value against mTOR/FRAP1 is recorded as “did not substantively inhibit”.

As for `COc1ccc2c(=O)c(O)c(-c3ccc(Br)cc3)oc2c1` [F12, 2-(4-Bromophenyl)-3-hydroxy-7-methoxy-4H-chromen-4-one], the IC50 with A431 cells [1] and in the experiment with A375 cells [2] was over 100 µM throughout.

Consider `COc1ccc2c(=O)c(O)c(-c3ccc(C(C)(C)C)cc3)oc2c1` [F13, 2-(4-(Tert-butyl)phenyl)-3-hydroxy-7-methoxy-4H-chromen-4-one], for which the IC50 with A431 cells [1] was over 100 µM; with A375 cells [2] it was 28 ± 24 µM.

Consider `COc1cccc(-c2oc3cc(Br)ccc3c(=O)c2O)c1` [F15, 7-Bromo-3-hydroxy-2-(3-methoxyphenyl)-4H-chromen-4-one], for which the IC50 with A431 cells [1] and in the experiment with A375 cells [2] was over 100 µM throughout.

With `COc1ccc(-c2oc3ccc(Br)cc3c(=O)c2O)cc1OC` [F16, 6-Bromo-2-(3,4-dimethoxyphenyl)-3-hydroxy-4H-chromen-4-one], the concentration for half-maximal inhibition (IC50) in the experiment with UWBCC1 cells was 40 ± 0.89 µM; in the experiment with A431 cells [1] it was over 100 µM; with A375 cells [2] it was 79.5 ± 9 µM.

Regarding `Cc1cc2oc(-c3ccc(C(C)(C)C)cc3)c(O)c(=O)c2cc1Cl` [F18, 2-(4-(Tert-butyl)phenyl)-6-chloro-3-hydroxy-7-methyl-4H-chromen-4-one], the values for the IC50 in the experiment on A431 cells [1] and in the experiment with A375 cells [2] were 24 ± 5.6 µM and over 100 µM, respectively.

As for `Cc1cc2oc(-c3ccc(OCc4ccccc4)cc3)c(O)c(=O)c2cc1Cl` [F19, 2-(4-(Benzyloxy)phenyl)-6-chloro-3-hydroxy-7-methyl-4H-chromen-4-one], the half-inhibitory concentration (IC50) in the experiment with UWBCC1 cells turned out to be 1.1 ± 0.4 µM; in the experiment on Melanocyte it was 27 ± 1 µM; against mTOR/FRAP1 (mTOR/FRAP1 IC50, 10-dose, three-fold serial dilution from 100 μM), 1.64 µM; against CDK2/Cyclin A, 12.7 µM; on c-Kit, 0.33 µM; with A431 cells [1], 1.5 ± 0.3 µM. Besides, the half-maximal inhibitory concentration (IC50) in the experiment with SK-Mel-28 cells is 19 ± 3 µM; with A375 cells [2] it was 13 ± 2.6 µM; with HaCaT, 28 ± 0.31 µM. Also, the selectivity index was 25 in the experiment with UWBCC1 cells, 19 in the experiment on A431 cells [1], 1.2 with SK-Mel-28 cells and 1.7 in the experiment on A375 cells [2]. Further, the “DAPI (+) apoptotic cells” value is recorded as 14.2% in the experiment on A431 cells [3] (A431, treated 36 hours at IC50); 6.71% in the experiment on A431 cells [3] (setting [5]); 13.3% with A375 cells [4] (A375, treated 36 hours at IC50); 5.6% with A375 cells [4] (setting [6]).

On to `CCOc1ccc(-c2oc3cc(Cl)ccc3c(=O)c2O)cc1F` [F21, 7-Chloro-2-(4-ethoxy-3-fluorophenyl)-3-hydroxy-4H-chromen-4-one], for which the IC50 stood at 27 ± 0.1 µM with Melanocyte; 30.1 µM against CDK2/Cyclin A; 0.26 µM on c-Kit; 8.2 ± 0.2 µM with A431 cells [1]; 12 ± 3 µM in the experiment on SK-Mel-28 cells; 8.6 ± 0.4 µM with A375 cells [2]. The IC50 with HaCaT was 26 ± 0.4 µM. Moreover, the “inhibition of mTOR kinase activity (in words)” value at mTOR/FRAP1 is “did not substantively inhibit”. Besides, the “DAPI (+) apoptotic cells” value with A431 cells [3] (A431, treated 36 hours at IC50) came to 14.4%; in the experiment with A431 cells [3] (setting [5]) it was 8.8%; in the experiment on A375 cells [4] (setting [6]) it was 5.4%. Further, the selectivity index in the experiment with A431 cells [1] came to 3.2; in the experiment on SK-Mel-28 cells, 2.3; in the experiment with A375 cells [2] it was 3.2.

Turning to `COc1cc(-c2oc3ccc(F)cc3c(=O)c2O)cc(OC)c1OC` [F22, 6-Fluoro-3-hydroxy-2-(3,4,5-trimethoxyphenyl)-4H-chromen-4-one], the 50% inhibitory concentration (IC50) in the experiment on UWBCC1 cells worked out at 11 ± 2 µM; in the experiment on Melanocyte, 24 ± 1.6 µM; in the experiment on A431 cells [1] it was 13 ± 2.6 µM; in the experiment with A375 cells [2], 15 ± 1.9 µM; in the experiment with HaCaT, 23 ± 1.9 µM. Moreover, the selectivity index is given as 2.1 with UWBCC1 cells, 1.8 in the experiment on A431 cells [1] and 1.6 with A375 cells [2].

For the compound `COc1cc(OC)c(-c2oc3ccccc3c(=O)c2O)cc1OC` [F23, 3-Hydroxy-2-(2,4,5-trimethoxyphenyl)-4H-chromen-4-one], the concentration for half-maximal inhibition (IC50) was 9.4 ± 1.4 µM with UWBCC1 cells; 22 ± 1 µM in the experiment on Melanocyte; 12 ± 1.9 µM with A431 cells [1]; 19 ± 3 µM in the experiment on SK-Mel-28 cells; 13 ± 3.1 µM in the experiment with A375 cells [2]; 24 ± 1.4 µM in the experiment with HaCaT. Moreover, the selectivity index with UWBCC1 cells stood at 2.6; in the experiment on A431 cells [1], 2.0; in the experiment with SK-Mel-28 cells, 1.6; in the experiment on A375 cells [2], 1.7.

Take `COc1cc(OC)c(-c2oc3cc(Cl)ccc3c(=O)c2O)cc1OC` [F24, 7-Chloro-3-hydroxy-2-(2,4,5-trimethoxyphenyl)-4H-chromen-4-one]: the IC50 in the experiment with A431 cells [1] and in the experiment with A375 cells [2] was over 100 µM throughout.
